Measured values published in ChEMBL document CHEMBL1122022, “Catechol O-methyltransferase. 10. 5-Substituted 3-hydroxy-4-methoxybenzoic acids (isovanillic acids) and 5-substituted 3-hydroxy-4-methoxybenzaldehydes (isovanillins) as potential inhibitors” (J Med Chem, 1982).
Activity calls are given as the source filed them. No cut-off for these calls is given here.

Columns and labels:
[1] = target: T1, Catechol O-methyltransferase (Rattus norvegicus) (UniProt P22734); assay: Ability to inhibit Catechol O-methyltransferase from rat liver at a concentration of 1 mM. Inhibition pattern was reported; Competitive kinetics
T1 sequence (whole entry): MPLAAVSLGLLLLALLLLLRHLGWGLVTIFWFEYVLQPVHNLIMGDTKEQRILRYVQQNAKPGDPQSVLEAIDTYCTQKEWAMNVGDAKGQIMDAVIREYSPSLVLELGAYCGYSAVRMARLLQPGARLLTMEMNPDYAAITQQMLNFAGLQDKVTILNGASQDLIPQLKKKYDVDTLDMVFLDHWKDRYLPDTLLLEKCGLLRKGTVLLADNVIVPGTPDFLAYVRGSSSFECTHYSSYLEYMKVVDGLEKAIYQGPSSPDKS
Outline: (§1)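 COMT purified from male Sprague–Dawley rat liver (180–200 g) through the calcium phosphate step, then reactivated before use by 40 min preincubation at 37 °C in pH 7.6 phosphate buffer with 4 mM DTT. Radiochemical assay: 3,4-dihydroxybenzoic acid variable (0.02–0.20 mM), SAM 0.2 mM plus 0.05 μCi SAM-¹⁴CH₃, Mg²⁺ 1 mM, DTT 4 mM, 100 mM phosphate pH 7.6. Inhibition pattern and Kis/Kii taken from double-reciprocal plots.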

[2] = target: T1, Catechol O-methyltransferase (Rattus norvegicus); assay: Ability to inhibit Catechol O-methyltransferase kinetic inhibition Kis constant was reported.; outline: as §1
[3] = target: T1, Catechol O-methyltransferase (Rattus norvegicus); assay: Ability to inhibit Catechol O-methyltransferase from rat liver at a concentration of 1 mM. Inhibition pattern was reported; No inhibitory activity; outline: as §1
[4] = target: T1, Catechol O-methyltransferase (Rattus norvegicus); assay: Ability to inhibit Catechol O-methyltransferase from rat liver at a concentration of 1 mM. Inhibition pattern was reported; Noncompetitive kinetics; outline: as §1
[5] = target: T1, Catechol O-methyltransferase (Rattus norvegicus); assay: Ability to inhibit Catechol O-methyltransferase kinetic inhibition Kii constant was reported.; outline: as §1
[6] = target: T1, Catechol O-methyltransferase (Rattus norvegicus); assay: Ability to inhibit Catechol O-methyltransferase from rat liver. kinetic inhibition Kii constant was reported; outline: as §1
[7] = target: T1, Catechol O-methyltransferase (Rattus norvegicus); assay: Ability to inhibit Catechol O-methyltransferase from rat liver. kinetic inhibition Kis constant was reported; outline: as §1
[8] = target: T1, Catechol O-methyltransferase (Rattus norvegicus); assay: Ability to inhibit Catechol O-methyltransferase. Following kinetic inhibition constants Kii was reported; outline: as §1
[9] = target: T1, Catechol O-methyltransferase (Rattus norvegicus); assay: Ability to inhibit Catechol O-methyltransferase. Following kinetic inhibition constants Kis was reported; outline: as §1

Compound: COc1c(O)cc(C=O)cc1[N+](=O)[O-]
- inhibition [1]: Competitive kinetics
- Kis [2]: 0.7 µM

Compound: COc1c(N)cc(C(=O)O)cc1O
- inhibition [3]: inactive

Compound: COc1c(O)cc(C=O)cc1Cl
- inhibition pattern [4]: Noncompetitive kinetics
- Kii [5]: 10.8 µM
- Kis [2]: 31.6 µM

Compound: COc1c(O)cc(C(=O)O)cc1[N+](=O)[O-]
- inhibition pattern [4]: Noncompetitive kinetics
- Kii [6]: 247 µM
- Kis [7]: 50.2 µM

Compound: COc1ccc(C(=O)O)cc1O
- inhibition [3]: inactive

Compound: COc1ccc(C=O)cc1O
- inhibition [3]: inactive

Compound: COc1cc(C(=O)O)cc(O)c1OC
- inhibition pattern [4]: Noncompetitive kinetics
- Kii [6]: 521 µM
- Kis [7]: 999 µM

Compound: COc1c(O)cc(C(=O)O)cc1C#N
- inhibition pattern [4]: Noncompetitive kinetics
- Kii [6]: 571 µM
- Kis [7]: 589 µM

Compound: CCOC(=S)Sc1cc(C=O)cc(O)c1OC
- inhibition pattern [4]: Noncompetitive kinetics
- Kii [8]: 272 µM
- Kis [9]: 885 µM

Compound: COc1c(O)cc(C(=O)O)cc1Br
- inhibition [1]: Competitive kinetics
- Kis [7]: 340 µM

Compound: COc1c(O)cc(C(=O)O)cc1I
- inhibition [3]: inactive

Compound: COc1c(O)cc(C(=O)O)cc1N(C)C
- inhibition [3]: inactive

Compound: COc1c(O)cc(C(=O)O)cc1Cl
- inhibition [1]: Competitive kinetics
- Kis [7]: 394 µM

Compound: COc1c(O)cc(C=O)cc1I
- inhibition pattern [4]: Noncompetitive kinetics
- Kii [5]: 56.6 µM
- Kis [2]: 111 µM

Compound: COc1c(O)cc(C=O)cc1O
- inhibition pattern [4]: Noncompetitive kinetics
- Kii [5]: 16.1 µM
- Kis [2]: 9.98 µM

Compound: COc1c(O)cc(C=O)cc1Br
- inhibition pattern [4]: Noncompetitive kinetics
- Kii [5]: 16.5 µM
- Kis [2]: 31.8 µM

Compound: COc1c(O)cc(C=O)cc1F
- inhibition [4]: Noncompetitive kinetics
- Kii [5]: 48.4 µM
- Kis [2]: 56.9 µM
